# Source: PubChem BioAssay (several laboratories)
# Sampled rows, rich in hits. Any-hit rate of the full collection: about 2.8%.
# Mcl1-Bid inh: Mcl-1/Bid binding inhibitors, primary screen, biochemical, TR-FRET, 1536-well. TR-FRET Mcl-1/Bid-Dy647 peptide binding. 220,000 compounds, 0.97% hits. inhibition, % at 21.7 µM. Induced myeloid leukemia cell differentiation protein Mcl-1 (Homo sapiens), Q07820. AID 1021, 2008;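 active = compounds that cut the binding signal by more than half at the single screening dose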;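 also: His-tagged Mcl-1 with europium anti-His antibody binding Bid BH3 peptide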
# Target sequence (Q07820 whole entry, looked up): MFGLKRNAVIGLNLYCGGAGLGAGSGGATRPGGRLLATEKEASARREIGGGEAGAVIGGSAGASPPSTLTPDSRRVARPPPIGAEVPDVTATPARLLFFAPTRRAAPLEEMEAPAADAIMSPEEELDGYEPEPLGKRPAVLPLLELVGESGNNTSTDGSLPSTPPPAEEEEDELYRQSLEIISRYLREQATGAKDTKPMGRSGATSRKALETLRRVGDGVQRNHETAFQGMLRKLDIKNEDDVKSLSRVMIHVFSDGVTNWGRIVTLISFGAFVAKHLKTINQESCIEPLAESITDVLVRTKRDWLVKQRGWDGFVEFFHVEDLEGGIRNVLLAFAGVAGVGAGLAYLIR
# Mcl1 Noxa PPI: Mcl-1/Noxa binding inhibitors, primary screen, biochemical, TR-FRET, 1536-well | TR-FRET Mcl-1/Noxa peptide binding, 2 h | inhibition, % at 21.7 µM | 220,000 compounds, 1.5% hits | AID 1022, 2008;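 active = compounds that cut the protein-peptide binding signal by more than 50% relative to plate controls in a single-dose test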;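 also: His-tagged Mcl-1 with rhodamine Noxa BH3 peptide and terbium anti-His antibody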
# Calpain2 inh: inhibitors of pig calpain II, primary screen, biochemical, fluorogenic peptide substrate, 1536-well; AID 1236, 2008; inhibition, % at 16 µM; purified calpain II, 30 min; 220,000 compounds, 0.37% hits;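 active = inhibition above about 50%, limit read from the data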
# Mcl-1 Bim block: inhibitors of Bim peptide binding to Mcl-1, primary screen, biochemical, bead-based flow cytometry, multiplex | Induced myeloid leukemia cell differentiation protein Mcl-1 (Homo sapiens), Q07820 | Bim peptide-Mcl-1 binding | inhibition, % at 10 µM | 190,000 compounds, 0.1% hits; in the data active = inhibition above about 40%
# Arbovirus inh: antivirals against arbovirus infection, primary screen, cell-based, full library, 10K replicate subset. arbovirus infection cell-based antiviral screen. inhibition, % at 10 µM. 200,000 compounds, 0.37% hits; in the data active = inhibition above about 30%
# Calb biofilm kill: clotrimazole potentiators killing C. albicans biofilm, primary screen, 4-compound mixtures; C. albicans biofilm persisters + clotrimazole, fluorescence viability; primary screen in compound mixtures of four per well; inhibition, % at 7.6 µM; 120,000 compounds, 0.02% hits; AID 1242, 2008;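 active = inhibition above 30.3% in the primary screen of four-compound pools, then above 30% when the compound was retested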;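 also: compounds exposed to preformed 24 h biofilms for 48 h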
#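 Test system: C. albicans biofilms. Buffer or medium: RPMI/MOPS medium, pH 7.0. Timing: 48 h compound exposure at 37 °C. Technique: Alamar Blue fluorescence. Evaluation: percent inhibition of biofilm viability.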
# Hits are given with their value; 0 = inactive; - = no result shown.
SMILES,Mcl1-Bid inh,Mcl1 Noxa PPI,Calpain2 inh,Mcl-1 Bim block,Arbovirus inh,Calb biofilm kill
CC(=O)c1ccc2c(c1)C1C=CCC1C(c1ccc(S(=O)(=O)N3CCOCC3)cc1)N2 (stereo not drawn),0,0,0,0,0,0
Cc1ccc(S(=O)(=O)N2CCN(Cc3ccccn3)CC2)cc1,0,0,0,0,0,0
COCCNC(=O)/C(=C/c1ccccc1Cl)c1ccccc1,0,0,0,0,0,0
Cc1cccc(N2CCN(C(=S)c3ccccc3)CC2)c1,0,0,0,0,0,0
CCOc1cc(C(=O)Nc2ccc(N3CCOCC3)cc2)cc(Br)c1OC,0,61,0,0,0,0
NC(=S)n1[nH]c(-c2ccc([N+](=O)[O-])cc2)c(N=Nc2cccc([N+](=O)[O-])c2)c1=O,82,85,0,0,0,0
CCOC(=O)c1c(NC(=O)c2ccccc2N(C)S(=O)(=O)c2ccccc2)sc2c1CCCC2,0,0,0,53,0,0
C/C(=N\NC(=O)c1ccccc1O)C1C(=O)c2ccccc2C1=O,0,66,0,0,0,-
O=C(CSc1cccc[n+]1[O-])Nc1cc2c(cc1Cl)C(=O)c1ccccc1C2=O,81,85,0,0,0,0
N#Cc1sc2nc(-c3cccs3)cc(-c3ccc(F)cc3)c2c1N,0,0,0,0,36.6,0
O=[N+]([O-])c1ccc2nc(-c3ccncc3)[nH]c2c1,0,0,0,-,-,0
COC(=O)c1c(NC(=O)c2cnccn2)sc2c1CCC2,96.7,0,0,0,0,-
CCCCCc1nnc(NC(=O)C2COc3ccccc3O2)s1 (stereo not drawn),0,0,0,0,46,0
COc1ccc(-n2cc(CNCCCn3ccnc3)c(-c3cccc(F)c3)n2)cc1,0,0,0,0,0,0
Cc1c(N=Nc2c(-c3ccc([N+](=O)[O-])cc3)[nH]n(C(N)=S)c2=O)cccc1[N+](=O)[O-],98,116,0,0,0,0
O=C(Oc1ccc(-c2nccc(-c3ccccn3)n2)cc1)c1cccc(C(F)(F)F)c1,0,0,0,0,0,-
COC(=O)NNC(=S)Nc1ccc(Br)cc1,0,0,0,0,0,0
Cc1c(Cl)cccc1NS(=O)(=O)c1ccc2c(c1)C1C=CCC1C(c1ccc(C(=O)O)cc1)N2 (stereo not drawn),100,103,0,0,0,0
Cc1cccc(CSc2nn3c(=O)c(C)nnc3s2)c1,0,0,0,0,40,0
Cc1cccc(-n2c(=O)c3c4c(sc3n3c(=S)[nH]nc23)CCC4)c1,0,0,0,0,34,0
CNC(=O)CC1C(=O)N(c2ccc(OC)cc2)C(=S)N1NC(=O)c1cccc(F)c1 (stereo not drawn),99,0,0,-,-,0
O=C(NCCN1C(=O)S/C(=C\c2ccc(Cl)c(Cl)c2)C1=O)c1cnccn1,0,58,0,0,0,0
CNc1ccc(/C=C/C(=O)c2ccc3c(c2)OCCO3)cc1[N+](=O)[O-],0,0,0,0,0,0
CN(C)c1ccc(-n2cccc2)cc1,0,62,0,-,-,0
COc1ccc2nc(NC(=O)CSc3ccccc3)sc2c1,0,0,0,0,0,-
SMILES,Mcl1-Bid inh,Mcl1 Noxa PPI,Calpain2 inh,Mcl-1 Bim block,Arbovirus inh,Calb biofilm kill
CC1(C)C2CCC(C2)C1C/C=N/NC(N)=S (stereo not drawn),0,0,0,-,-,0
O=C(/C=C/c1ccco1)Nc1ccccc1C(=O)O,0,52.2,0,0,0,0
CN1CCN(C2=C(Cl)C(=O)N(C3CCCCC3)C2=O)CC1,0,0,0,0,0,-
CC(C)CC(=O)Nc1ncc([N+](=O)[O-])s1,0,0,0,-,-,0
Cc1cc2cc(CNC(=O)c3ccc(Br)o3)ccc2n1C,0,59,0,-,0,0
CCCCn1c(CNC(=O)C23CC4CC(CC(C4)C2)C3)nnc1SC(C)CC (stereo not drawn),0,0,0,0,0,0
CC(=O)Nc1sc(N/N=C\c2ccccc2F)nc1-c1cccs1,0,62,0,0,0,0
CCOC(=O)C1=C(C)N(c2ccc(C)cc2)C(=O)/C1=C\c1ccc(O)c(OC)c1,0,0,0,-,-,0
CC(=C/c1ccccc1)/C=C1/SC(N2CCOCC2)=NC1=O,64,0,0,0,0,-
O=C(Nc1sc2c(c1C(=O)O)CCC2)c1ccccc1,72,0,0,0,0,-
Cc1ccc(CNC(=O)C(=O)NCC2OCCN2C(=O)c2cccs2)cc1 (stereo not drawn),0,0,0,0,0,0
Cc1ccc2nc(C)c3c(c2c1)SCC3,0,0,0,-,-,0
CC(C)[C@H](NC(=O)c1ccco1)C(=O)OCc1cc(=O)n2c(n1)sc1ccccc12,0,60,0,0,0,0
O=C(C1=C[C@@H](c2csc3ccccc23)C[C@@H](OCc2ccc(CO)cc2)O1)N1CCN(Cc2ccc3c(c2)OCO3)CC1,97,0,0,0,0,0
NC(=S)N=Nc1c(O)[nH]c2c(Br)cc(Br)cc12,0,0,0,0,0,0
O=C(NNc1c2ccccc2nc2ccccc12)c1ccc(O)cc1O,55,68,0,0,0,-
C/C(=N\NC(=O)c1cc2ccccc2cc1O)c1cc2ccccc2o1,0,0,0,-,-,0
Cc1c(NC(=O)c2cccnc2C(=O)O)cccc1C(=O)O,0,0,0,0,0,0
Cc1noc2ncnc(SCc3ccc(C(F)(F)F)cc3)c12,69,0,0,-,-,0
Cc1ccc(/C=C2/SC(=O)NC2=S)o1,0,77.1,0,0,0,0
C#CCN(C(=O)CC1C(=O)NCCN1C/C=C/c1ccccc1)C1CCCCC1 (stereo not drawn),0,0,0,0,0,0
Cc1ccc(C(=O)NCc2n[nH]c(=S)n2-c2ccccc2)cc1[N+](=O)[O-],0,0,0,0,0,0
CCOc1ccc(NC(=S)NNc2ccnc3cc(Cl)ccc23)cc1,0,0,0,0,0,0
O=C(CCOc1ccccc1)Nc1ccc(S(=O)(=O)N2CCCC2)cc1,0,0,57,0,0,-
Cc1nc(NC(=O)c2ccccc2)sc1-c1csc(NCc2ccccc2)n1,0,0,0,0,0,-
SMILES,Mcl1-Bid inh,Mcl1 Noxa PPI,Calpain2 inh,Mcl-1 Bim block,Arbovirus inh,Calb biofilm kill
CC1Cc2ccccc2N1S(=O)(=O)c1cccc(C(=O)N2CCN(c3ncccn3)CC2)c1 (stereo not drawn),0,0,0,0,38,0
Oc1ccc(/C=N/Nc2cc(N3CCCC3)nc(N3CCCC3)n2)cc1O,0,65,0,0,0,0
O=C(O)/C=C/C(=O)Nc1ccc2c(c1)NC(=O)CO2,0,50.8,0,0,0,0
NC(=O)c1cccnc1OCC(F)(F)F,0,0,0,-,-,0
Clc1ccc(-c2csc(N/N=C/c3cccnc3)n2)c(Cl)c1,0,58,0,0,0,0
CCOC(=O)c1ccc(NC(=S)N2CCSC2c2c(F)cc(F)cc2F)cc1 (stereo not drawn),0,0,0,0,41,0
